Usually IC50 stands for the concentration that gives 50% inhibition. Higher therefore signals lower potency.

*1 amine or outer side, *2 acyl side, *3 side chain or, on linkers, in order; H or OH if unused. Where a SMILES comes first, the peptide text is derived from it. Bridges are numbered along the chain shown (N, C = ends). [ ]: non-standard residue; d: D form. Cys(O)(CH2CO) = O=C([C@H](C[S+]([O-])CC(=O)[*:3])N[*:1])[*:2]

Sequence of Integrin alpha-IIb/beta-3 (P05106 27-788 limits assumed): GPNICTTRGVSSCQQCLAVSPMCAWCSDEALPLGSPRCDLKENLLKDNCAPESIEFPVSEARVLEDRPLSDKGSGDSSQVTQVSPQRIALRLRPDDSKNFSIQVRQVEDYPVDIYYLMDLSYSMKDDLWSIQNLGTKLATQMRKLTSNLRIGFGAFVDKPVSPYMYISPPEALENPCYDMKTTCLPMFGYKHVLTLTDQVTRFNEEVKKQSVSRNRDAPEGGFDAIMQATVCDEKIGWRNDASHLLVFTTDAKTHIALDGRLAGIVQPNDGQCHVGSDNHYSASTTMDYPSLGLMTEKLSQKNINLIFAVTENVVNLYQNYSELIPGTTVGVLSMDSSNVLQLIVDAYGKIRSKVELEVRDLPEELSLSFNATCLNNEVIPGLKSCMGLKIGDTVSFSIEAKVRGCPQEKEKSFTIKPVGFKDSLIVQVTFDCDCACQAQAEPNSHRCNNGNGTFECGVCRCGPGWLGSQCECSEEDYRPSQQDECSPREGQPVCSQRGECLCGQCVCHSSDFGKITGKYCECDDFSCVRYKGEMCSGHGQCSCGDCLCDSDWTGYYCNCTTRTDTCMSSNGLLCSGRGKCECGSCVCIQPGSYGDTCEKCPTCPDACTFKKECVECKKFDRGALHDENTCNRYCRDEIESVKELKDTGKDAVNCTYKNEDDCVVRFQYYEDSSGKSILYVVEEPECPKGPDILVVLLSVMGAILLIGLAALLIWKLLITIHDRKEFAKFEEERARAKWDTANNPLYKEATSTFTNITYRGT
Sequence of Integrin alpha-IIb/beta-3 (P08514 32-887 limits assumed): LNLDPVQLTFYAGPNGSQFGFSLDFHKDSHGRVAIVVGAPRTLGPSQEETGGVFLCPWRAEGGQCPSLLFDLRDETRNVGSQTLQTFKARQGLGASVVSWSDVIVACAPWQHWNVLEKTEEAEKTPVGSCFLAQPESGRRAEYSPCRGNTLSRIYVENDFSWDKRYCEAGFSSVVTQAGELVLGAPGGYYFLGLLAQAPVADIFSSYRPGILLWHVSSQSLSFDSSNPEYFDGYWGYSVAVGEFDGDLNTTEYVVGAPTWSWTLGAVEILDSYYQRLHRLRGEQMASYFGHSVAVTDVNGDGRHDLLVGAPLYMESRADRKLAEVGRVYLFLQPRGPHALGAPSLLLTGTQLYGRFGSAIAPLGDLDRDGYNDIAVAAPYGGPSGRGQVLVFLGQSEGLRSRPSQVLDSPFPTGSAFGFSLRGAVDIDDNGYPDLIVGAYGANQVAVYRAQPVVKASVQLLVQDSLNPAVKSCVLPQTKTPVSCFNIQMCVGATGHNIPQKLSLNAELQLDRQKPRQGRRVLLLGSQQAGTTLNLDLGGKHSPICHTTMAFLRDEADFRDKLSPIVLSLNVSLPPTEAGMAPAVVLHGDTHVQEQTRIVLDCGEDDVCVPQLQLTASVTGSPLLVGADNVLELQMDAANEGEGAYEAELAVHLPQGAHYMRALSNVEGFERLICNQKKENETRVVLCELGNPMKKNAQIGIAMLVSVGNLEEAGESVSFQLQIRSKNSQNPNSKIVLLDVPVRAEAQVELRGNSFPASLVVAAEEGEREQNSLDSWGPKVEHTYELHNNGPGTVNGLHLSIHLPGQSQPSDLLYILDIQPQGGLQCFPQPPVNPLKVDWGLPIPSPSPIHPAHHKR
Sequence of Integrin alpha-IIb/beta-3 (P08514 891-1039 limits assumed): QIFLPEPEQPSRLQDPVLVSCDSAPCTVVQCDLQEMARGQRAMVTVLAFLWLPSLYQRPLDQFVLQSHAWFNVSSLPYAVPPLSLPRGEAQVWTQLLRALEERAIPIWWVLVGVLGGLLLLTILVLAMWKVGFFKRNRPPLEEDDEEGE

This assay concerns the target Integrin alpha-IIb/beta-3 (Homo sapiens, UniProt P08514+P05106). Description: Inhibition of ADP-induced platelet aggregation in human platelet-rich plasma. In outline: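 Human blood drawn into 3.8% sodium citrate (9:1); PRP from 180g spin, 12 min, 22 °C; count adjusted to 3 × 10^8/mL with PPP. PRP preincubated with test sample 5 min at 37 °C in aggregometer, then ADP 17.2 µM final. Inhibition from transmittance change at 5 min versus no-sample maximum; 12-14 concentrations over ~200-fold range; IC50 by four-parameter fit; n ≥ 3.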
The compound `N=C(N)NCCC[C@@H]1NC(=O)[C@H](CC(N)=O)NC(=O)C[S+]([O-])C[C@@H](C(=O)O)NC(=O)[C@H](CC(=O)O)NC(=O)CNC1=O` (some centres not stated) registered an IC50 of 460 nM. This counts as sub-micromolar. For `N=C(N)NCCC[C@@H]1NC(=O)[C@H](Cc2ccc(O)cc2)NC(=O)C[S+]([O-])C[C@@H](C(=O)O)NC(=O)[C@H](CC(=O)O)NC(=O)CNC1=O` (some centres not stated) the value was 450 nM. As for `CC(C)[C@H]1NC(=O)CSC[C@@H](C(=O)O)NC(=O)[C@H](CC(=O)O)NC(=O)CNC(=O)[C@H](CCCNC(=N)N)NC1=O`, the midpoint of inhibition, the IC50, lay at 8740 nM. For the compound `N=C(N)NCCC[C@@H]1NC(=O)[C@H](CCCN)NC(=O)CSC[C@@H](C(=O)O)NC(=O)[C@H](CC(=O)O)NC(=O)CNC1=O`, the IC50 amounted to 250 nM. In turn, `N=C(N)NCCC[C@@H]1NC(=O)[C@@H](Cc2ccccc2)NC(=O)CSC[C@@H](C(=O)O)NC(=O)[C@H](CC(=O)O)NC(=O)CNC1=O` showed an IC50 of 18500 nM. Compound `N=C(N)NCCC[C@@H]1NC(=O)[C@H](Cc2ccccc2)NC(=O)C[S+]([O-])C[C@@H](C(=O)O)NC(=O)[C@H](CC(=O)O)NC(=O)CNC1=O` (some centres not stated) registered a half-maximal inhibitory concentration (IC50) of 2230 nM. Regarding `CC(C)[C@@H]1NC(=O)CSC[C@@H](C(=O)O)NC(=O)[C@H](CC(=O)O)NC(=O)CNC(=O)[C@H](CCCNC(=N)N)NC1=O`, the midpoint of inhibition, the IC50, lay at 80 nM.

For the compound `N=C(N)NCCC[C@@H]1NC(=O)CNC(=O)C(c2ccc(C(F)(F)F)cc2)SC[C@@H](C(=O)O)NC(=O)[C@H](CC(=O)O)NC(=O)CNC1=O` (some centres not stated), the IC50 was 900 nM. As to `CCC1SC[C@@H](C(=O)O)NC(=O)[C@H](CC(=O)O)NC(=O)CNC(=O)[C@H](CCCNC(=N)N)NC(=O)CNC1=O` (some centres not stated), the IC50 was found to be 4850 nM.

In turn, `N=C(N)NCCC[C@@H]1NC(=O)[C@@H](Cc2ccc(O)cc2)NC(=O)CSC[C@@H](C(=O)O)NC(=O)[C@H](CC(=O)O)NC(=O)CNC1=O` ({CH2CO}-[dY]RGDC-OH; thioether N-5) gave an IC50 of 3450 nM. The IC50 values of the last two compounds are within 1.5-fold of each other.

As to `N=C(N)NCCC[C@@H]1NC(=O)[C@H](CO)NC(=O)C[S+]([O-])C[C@@H](C(=O)O)NC(=O)[C@H](CC(=O)O)NC(=O)CNC1=O` (some centres not stated) (SRGD[Cys(O)(CH2CO)]-OH; lactam N-5), the IC50 was found to be 490 nM. The compound `N=C(N)NCCC[C@@H]1NC(=O)CCNC(=O)CSC[C@@H](C(=O)O)NC(=O)[C@H](CC(=O)O)NC(=O)CNC1=O` showed an IC50 of 34300 nM. Compound `CCCC1SC[C@@H](C(=O)O)NC(=O)[C@H](CC(=O)O)NC(=O)CNC(=O)[C@H](CCCNC(=N)N)NC(=O)CNC1=O` (some centres not stated) had a 50% inhibitory concentration (IC50) of 1500 nM. Against the preceding compound, the IC50 is about 23-fold lower. The compound `CC(=O)NCC(=O)N[C@@H](CCCNC(=N)N)C(=O)NCC(=O)N[C@@H](CC(=O)O)C(=O)N[C@H](C(N)=O)C(C)C` (Ac-GRGDV-NH2) showed an IC50 above 500000 nM.

Take `C[C@@H]1NC(=O)C[S+]([O-])C[C@@H](C(=O)O)NC(=O)[C@H](CC(=O)O)NC(=O)CNC(=O)[C@H](CCCNC(=N)N)NC1=O` (some centres not stated): it took 610 nM to reach half-maximal inhibition (IC50). For the compound `C[C@@H](O)[C@@H]1NC(=O)C[S+]([O-])C[C@@H](C(=O)O)NC(=O)[C@H](CC(=O)O)NC(=O)CNC(=O)[C@H](CCCN=C(N)N)NC1=O` (some centres not stated), the half-inhibitory concentration (IC50) is 100 nM. `C[C@@H](O)[C@@H]1NC(=O)CSC[C@@H](C(=O)O)NC(=O)[C@H](CC(=O)O)NC(=O)CNC(=O)[C@H](CCCN=C(N)N)NC1=O` showed an IC50 of 240 nM. For `CC(C)C[C@@H]1NC(=O)C[S+]([O-])C[C@@H](C(=O)O)NC(=O)[C@H](CC(=O)O)NC(=O)CNC(=O)[C@H](CCCNC(=N)N)NC1=O` (some centres not stated) (LRGD[Cys(O)(CH2CO)]-OH; lactam N-5) the value was 100 nM; for `CC(C)C[C@H](NC(=O)[C@H](CC(=O)O)NC(=O)CNC(=O)[C@@H](N)CCCNC(=N)N)C(=O)O` (H-RGDL-OH), above 2000 nM; for `N=C(N)NCCC[C@@H]1NC(=O)CNC(=O)C(c2cccc3ccccc23)SC[C@@H](C(=O)O)NC(=O)[C@H](CC(=O)O)NC(=O)CNC1=O` (some centres not stated), 780 nM. Regarding `N=C(N)NCCC[C@@H]1NC(=O)[C@H](Cc2ccc(O)cc2)NC(=O)CSC[C@@H](C(N)=O)NC(=O)[C@H](CC(=O)O)NC(=O)CNC1=O` ({CH2CO}-YRGDC-NH2; thioether N-5), 700 nM corresponded to half-maximal inhibition (IC50). For `N=C(N)NCCC[C@@H]1NC(=O)[C@H](Cc2c[nH]c3ccccc23)NC(=O)CSC[C@@H](C(=O)O)NC(=O)[C@H](CC(=O)O)NC(=O)CNC1=O` the value was 460 nM. `N=C(N)NCCC[C@@H]1NC(=O)[C@H](Cc2ccc(O)cc2)NC(=O)CSC[C@@H](C(=O)O)NC(=O)[C@H](CC(=O)O)NC(=O)CNC1=O` ({CH2CO}-YRGDC-OH; thioether N-5): half-maximal inhibition (IC50) required 150 nM. As to `N=C(N)NCCC[C@@H]1NC(=O)[C@@H](Cc2cnc[nH]2)NC(=O)CSC[C@@H](C(=O)O)NC(=O)[C@H](CC(=O)O)NC(=O)CNC1=O`, the IC50 was 1080 nM. In the case of `N=C(N)NCCC[C@@H]1NC(=O)[C@H](CCCCN)NC(=O)CSC[C@@H](C(=O)O)NC(=O)[C@H](CC(=O)O)NC(=O)CNC1=O`, half-maximal inhibition (IC50) required 600 nM.

In turn, `N=C(N)NCCC[C@@H]1NC(=O)CNC(=O)C(c2ccc(-c3ccccc3)cc2)SC[C@@H](C(=O)O)NC(=O)[C@H](CC(=O)O)NC(=O)CNC1=O` (some centres not stated) yielded an IC50 of 1480 nM.

For `CC(=O)NCC(=O)N[C@@H](CCCNC(=N)N)C(=O)NCC(=O)N[C@@H](CC(=O)O)C(=O)N[C@H](C(=O)O)C(C)C` (Ac-GRGDV-OH), the IC50 came out at 77000 nM. For the compound `N=C(N)NCCC[C@@H]1NC(=O)[C@H](CCCCN)NC(=O)C[S+]([O-])C[C@@H](C(=O)O)NC(=O)[C@H](CC(=O)O)NC(=O)CNC1=O` (some centres not stated) (KRGD[Cys(O)(CH2CO)]-OH; lactam N-5), the 50% inhibitory concentration (IC50) amounted to 2800 nM.

In turn, `N=C(N)NCCC[C@@H]1NC(=O)[C@H](CO)NC(=O)CSC[C@@H](C(=O)O)NC(=O)[C@H](CC(=O)O)NC(=O)CNC1=O` registered an IC50 of 480 nM.

`N=C(N)NCCC[C@@H]1NC(=O)[C@@H](Cc2ccc(O)cc2)NC(=O)CS(=O)(=O)C[C@@H](C(=O)O)NC(=O)[C@H](CC(=O)O)NC(=O)CNC1=O`: the IC50 was 210 nM. This IC50 is about 2.3-fold lower than that of the compound before. In turn, `N=C(N)NCCC[C@H](N)C(=O)NCC(=O)N[C@@H](CC(=O)O)C(=O)N[C@@H](Cc1ccc(O)cc1)C(=O)O` (H-RGDY-OH) gave a half-inhibitory concentration (IC50) of 94000 nM. The figure for `N=C(N)NCCC[C@@H]1NC(=O)CNC(=O)[C@@H](Cc2ccccc2)SC[C@@H](C(=O)O)NC(=O)[C@H](CC(=O)O)NC(=O)CNC1=O` is 7000 nM; for `N=C(N)NCCC[C@@H]1NC(=O)[C@@H]2CCCN2C(=O)CSC[C@@H](C(=O)O)NC(=O)[C@H](CC(=O)O)NC(=O)CNC1=O` ({CH2CO}-PRGDC-OH; thioether N-5) it is 430 nM; for `C[C@H]1NC(=O)CSC[C@@H](C(=O)O)NC(=O)[C@H](CC(=O)O)NC(=O)CNC(=O)[C@H](CCCNC(=N)N)NC1=O` ({CH2CO}-[dA]RGDC-OH; thioether N-5) it is 4000 nM. The compound `N=C(N)NCCC[C@@H]1NC(=O)[C@H](Cc2ccccc2)NC(=O)CSC[C@@H](C(=O)O)NC(=O)[C@H](CC(=O)O)NC(=O)CNC1=O` gave an IC50 of 220 nM. Consider `N=C(N)NCCC[C@@H]1NC(=O)CNC(=O)C[S+]([O-])C[C@@H](C(=O)O)NC(=O)[C@H](CC(=O)O)NC(=O)CNC1=O` (some centres not stated), for which the IC50 amounted to 370 nM. In turn, `N=C(N)NCCC[C@@H]1NC(=O)CNC(=O)CSC[C@@H](C(N)=O)NC(=O)[C@H](CC(=O)O)NC(=O)CNC1=O` ({CH2CO}-GRGDC-NH2; thioether N-5) yielded an IC50 of 150000 nM. This IC50 is about 410-fold higher than that of the compound before. `N=C(N)NCCC[C@@H]1NC(=O)[C@H](Cc2cnc[nH]2)NC(=O)CSC[C@@H](C(=O)O)NC(=O)[C@H](CC(=O)O)NC(=O)CNC1=O` returned an IC50 of 540 nM. This IC50 lies about 280-fold lower than the previous one. For `C[C@H](O)[C@H]1NC(=O)CSC[C@@H](C(=O)O)NC(=O)[C@H](CC(=O)O)NC(=O)CNC(=O)[C@H](CCCN=C(N)N)NC1=O` the value was 2920 nM; for `N=C(N)NCCC[C@@H]1NC(=O)CNC(=O)CS(=O)(=O)C[C@@H](C(=O)O)NC(=O)[C@H](CC(=O)O)NC(=O)CNC1=O`, 7700 nM. For `CC(C)[C@H](NC(=O)[C@H](CC(=O)O)NC(=O)CNC(=O)[C@H](CCCNC(=N)N)NC(=O)CN)C(=O)O` (H-GRGDV-OH) the value was 75000 nM. On to `N=C(N)NCCC[C@@H]1NC(=O)CNC(=O)C(c2ccccc2C(F)(F)F)SC[C@@H](C(=O)O)NC(=O)[C@H](CC(=O)O)NC(=O)CNC1=O` (some centres not stated), for which the IC50 is 150 nM.

In turn, `CSCC[C@@H]1NC(=O)CSC[C@@H](C(=O)O)NC(=O)[C@H](CC(=O)O)NC(=O)CNC(=O)[C@H](CCCNC(=N)N)NC1=O` showed an IC50 of 1060 nM. Regarding `N=C(N)NCCC[C@@H]1NC(=O)[C@H](Cc2ccc(O)cc2)NC(=O)C[S+]([O-])C[C@@H](C(N)=O)NC(=O)[C@H](CC(=O)O)NC(=O)CNC1=O` (some centres not stated) (YRGD[Cys(O)(CH2CO)]-NH2; lactam N-5), it took 200 nM to reach half-maximal inhibition (IC50). With `N=C(N)NCCC[C@@H]1NC(=O)[C@H](CCC(=O)O)NC(=O)C[S+]([O-])C[C@@H](C(=O)O)NC(=O)[C@H](CC(=O)O)NC(=O)CNC1=O` (some centres not stated), the concentration for half-maximal inhibition (IC50) worked out at 900 nM.

Turning to `N=C(N)NCCC[C@@H]1NC(=O)[C@H](CC(=O)O)NC(=O)C[S+]([O-])C[C@@H](C(=O)O)NC(=O)[C@H](CC(=O)O)NC(=O)CNC1=O` (some centres not stated) (DRGD[Cys(O)(CH2CO)]-OH; lactam N-5), half-maximal inhibition (IC50) required 2140 nM. With `N=C(N)NCCC[C@@H]1NC(=O)CNC(=O)CSC[C@@H](C(=O)O)NC(=O)[C@H](CC(=O)O)NC(=O)CNC1=O` ({CH2CO}-GRGDC-OH; thioether N-5), the IC50 worked out at 5000 nM.

Take `N=C(N)NCCC[C@H](NC(=O)CN)C(=O)NCC(=O)N[C@@H](CC(=O)O)C(=O)N[C@@H](CC(=O)O)C(=O)O` (H-GRGDD-OH): the concentration for half-maximal inhibition (IC50) was above 500000 nM. `NC(N)=NCCC[C@H](N)C(=O)NCC(=O)N[C@@H](CC(=O)O)C(=O)N[C@@H](Cc1ccccc1)C(=O)O` (H-RGDF-OH) displayed an IC50 of 43000 nM.

On to `CC[C@H](C)[C@@H]1NC(=O)CSC[C@@H](C(=O)O)NC(=O)[C@H](CC(=O)O)NC(=O)CNC(=O)[C@H](CCCN=C(N)N)NC1=O`, for which the midpoint of inhibition, the IC50, lay at 270 nM. Take `N=C(N)NCCC[C@@H]1NC(=O)[C@@H](Cc2c[nH]c3ccccc23)NC(=O)CSC[C@@H](C(=O)O)NC(=O)[C@H](CC(=O)O)NC(=O)CNC1=O`: the IC50 came to 4780 nM. The compound `N=C(N)NCCC[C@@H]1NC(=O)c2cccc(c2)CSC[C@@H](C(=O)O)NC(=O)[C@H](CC(=O)O)NC(=O)CNC1=O` returned an IC50 of 30800 nM.
